Results on six molecules are retold here after ChEMBL document CHEMBL1122803, “Folate antagonists. 22. Antimalarial and antibacterial effects of 2,4-diamino-6-quinazolinesulfonamides” (1984).

In brackets after ≈: the same amount, converted by molar mass.

Assay [1] relates to Plasmodium berghei. In words: Antimalarial activity as survivor numbers at day 60 for drug-sensitive Plasmodium berghei infected mice (Mus musculus) at 320 mg/kg subcutaneous dose over 72 hrs. Format: functional. In short, it runs like this: (§1)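 Mice infected with drug-sensitive P. berghei got one subcutaneous dose in sesame or peanut oil 72 h postinfection. Read-out is the number of mice alive at 60 days postinfection, termed "cured", without subinoculation to confirm parasitological cure. Groups of five per dose, or 10 where indicated.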

In assay [2] the test system is Plasmodium berghei. Description: Antimalarial activity as survivor numbers at day 60 for drug-sensitive Plasmodium berghei infected mice (Mus musculus) at 40 mg/kg subcutaneous dose over 72 hr. Format: functional. The gist of the method: as §1
The subject of assay [3] is Plasmodium berghei. In words: Antimalarial activity as survivor numbers at day 60 for drug-sensitive Plasmodium berghei infected mice (Mus musculus) at 80 mg/kg subcutaneous dose over 72 hr. Format: functional. The gist of the method:
as §1

The test system of assay [4] is Plasmodium berghei. Description: Antimalarial activity as survivor number at day 60 against drug-sensitive Plasmodium berghei infected mice (Mus musculus) at 160 mg/kg subcutaneous dose after 72 hr. Format: functional. In short, it runs like this:
as §1

The test system of assay [5] is Escherichia coli. Description: Tested in vitro against Escherichia coli Vogel. by gradient-plate test. Format: functional. The gist of the method:
(§2)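 Antibacterial testing in vitro by gradient-plate test. Read-out was the minimum inhibitory concentration, with values exceeding 25 reported as >25.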

The test system of assay [6] is Plasmodium berghei. Description: Antimalarial activity as change in MST for drug-sensitive Plasmodium berghei infected mice (Mus musculus) at 40 mg/kg subcutaneous dose over 72hr. Format: functional.
For assay [7], the system named is Plasmodium berghei. Description: Antimalarial activity as change in MST for drug-sensitive Plasmodium berghei infected mice (Mus musculus) at 80mg/kg subcutaneous dose over 72h. Format: functional.
Assay [8] has as its system Plasmodium berghei. Description: Antimalarial activity as change in MST against drug-sensitive Plasmodium berghei infected mice (Mus musculus) at 20 mg/kg subcutaneous dose after 72h. Format: functional.
Assay [9] has as its system Plasmodium berghei. In words: Antimalarial activity as change in MST against drug-sensitive Plasmodium berghei infected mice (Mus musculus) at 160 mg/kg subcutaneous dose after 72h. Format: functional.
In assay [10] the test system is Pseudomonas aeruginosa. Description: Compound was tested in vitro against Pseudomonas aeruginosa 28. by gradient-plate test. Format: functional. The gist of the method:
as §2

For assay [11], the system named is Plasmodium berghei. In words: Antimalarial activity as survivor numbers at day 60 for drug-sensitive Plasmodium berghei infected mice (Mus musculus) at 640 mg/kg subcutaneous dose over 72 hr. Format: functional. The gist of the method:
as §1

Assay [12] relates to Shigella sonnei. In words: In vitro antibacterial activity against Shigella sonnei C-10. Format: functional. In short, it runs like this: as §2
Assay [13] deals with Staphylococcus aureus. Description: In vitro antibacterial activity against […] U.C-76. Format: functional. In short, it runs like this: as §2
Assay [14] deals with Enterococcus faecalis. Description: In vitro antibacterial activity against Streptococcus faecalis MGH-2. Format: functional. In short, it runs like this: as §2
Assay [15] has as its system Staphylococcus aureus. Description: In vitro antibacterial activity against […] S 18713. Format: functional. The gist of the method:
as §2

In assay [16] the test system is Mycobacterium tuberculosis. Description: In vitro antibacterial activity against Mycobacterium tuberculosis H37Rv. Format: functional. In short, it runs like this:
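Mycobacterium tuberculosis tested in vitro by gradient-plate test; minimum inhibitory concentration reported.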

For assay [17], the system named is Plasmodium berghei. In words: In vivo antimalarial activity against drug-sensitive Plasmodium berghei in mice (Mus musculus) after 320 mg/kg subcutaneous dose for 72 hrs as survivors 60 days post infection.
Assay [18] deals with Escherichia coli. In words: Compound was tested in vitro against Escherichia coli Vogel, by gradient-plate test. Format: functional. The gist of the method: as §2
Assay [19] concerns Plasmodium berghei. In words: Antimalarial activity as change in MST for drug-sensitive Plasmodium berghei infected mice (Mus musculus) at 640 mg/kg subcutaneous dose over 72 hr. Format: functional.
Assay [20] deals with Pseudomonas aeruginosa. In words: Compound was tested in vitro against Pseudomonas aeruginosa 28, by gradient-plate test. Format: functional. The gist of the method:
as §2

The subject of assay [21] is Shigella sonnei. In words: Compound was tested in vitro against Shigella sonnei C-10, by gradient-plate test. Format: functional. The gist of the method:
as §2

For assay [22], the system named is Plasmodium berghei. Description: Antimalarial activity as toxic deaths 2-5 days post infection for drug-sensitive Plasmodium berghei infected mice (Mus musculus) at 320 mg/kg subcutaneous dose over 72 hrs. Format: functional. In short, it runs like this: (§3)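 P. berghei (drug-sensitive) infected mice dosed once subcutaneously 72 h postinfection, compound in sesame or peanut oil. Read-out is the count of deaths on days 2–5 after infection, attributed to drug toxicity. Five animals per dose level, or 10 where indicated.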

The subject of assay [23] is Plasmodium berghei. In words: Antimalarial activity as toxic deaths 2-5 days post infection for drug-sensitive Plasmodium berghei infected mice (Mus musculus) at 640 mg/kg subcutaneous dose over 72 hr. Format: functional. In short, it runs like this: as §3
The test system of assay [24] is Plasmodium berghei. Description: Antimalarial activity as survivor numbers at day 60 for drug-sensitive Plasmodium berghei infected mice (Mus musculus) at 40 mg/kg over 72 hr. Format: functional. In short, it runs like this:
as §1

Assay [25] relates to Plasmodium berghei. Description: Antimalarial activity as survivor numbers at day 60 against drug-sensitive Plasmodium berghei infected mice (Mus musculus) at 160 mg/kg subcutaneous dose after 72 hr. Format: functional. In short, it runs like this:
as §1

The subject of assay [26] is Pseudomonas aeruginosa. Description: In vitro against Pseudomonas aeruginosa 28. by gradient-plate test. Format: functional. In short, it runs like this:
as §2

Assay [27] has as its system Plasmodium berghei. Description: Antimalarial activity as survivor numbers at day 60 for drug-sensitive Plasmodium berghei infected mice (Mus musculus) at 320 mg/kg subcutaneous dose for 72 hr. Format: functional. In short, it runs like this:
as §1

The subject of assay [28] is Plasmodium berghei. Description: Antimalarial activity as change in MST for drug-sensitive Plasmodium berghei infected mice (Mus musculus) at 40 mg/kg subcutaneous dose over 72 hr. Format: functional.

On to `Nc1nc(N)c2cc(S(=O)(=O)c3ccc4ccccc4c3)ccc2n1`, for which the survivors at day 60 in assay [1], in assay [2], in assay [3] and in [4] was 5 throughout.
One may read the MIC as the lowest concentration found to suppress growth. High values mean a less susceptible organism, low ones a more susceptible organism. `Nc1nc(N)c2cc(S(=O)(=O)N3CCCC3)ccc2n1`: the minimum inhibitory concentration (MIC) is 10 µg/mL (≈ 34.1 µM) in assay [5]; above 25 µg/mL in assay [10]; above 25 µg/mL in assay [12]; below 0.25 µg/mL in assay [13]; below 0.25 µg/mL in [14]; 2 µg/mL (≈ 6.82 µM) in assay [15]. For the same molecule, the MIC in assay [16] worked out at 10 µg/mL (≈ 34.1 µM). Moreover, the “Delta MST” value stood at 5 days in assay [6], 6.9 days in assay [7], 0.5 days in assay [8] and 8.7 days in assay [9]. Besides, the survivors at day 60 in assay [11] worked out at 10; in [17], 5.
Consider `Nc1nc(N)c2cc(S(N)(=O)=O)ccc2n1`, for which the MIC in [18], in assay [20], in assay [21], in assay [13], in assay [14] and in assay [15] was above 25 µg/mL each time. The “Delta MST” value turned out to be 0.1 days in assay [6], 0.3 days in [19] and 0.3 days in assay [9].
`Nc1nc(N)c2c(Cl)c(NCc3ccc(Cl)c(Cl)c3)ccc2n1`: the toxic deaths in assay [22] and in assay [23] was 5 in each case. In addition, the survivors at day 60 in assay [3], in assay [24] and in assay [25] was 5 throughout.
Turning to `Nc1nc(N)c2cc(S(=O)(=O)N3CCOCC3)ccc2n1`, the MIC in assay [5] is above 25 µg/mL; in assay [12], above 25 µg/mL; in [13] it was 2 µg/mL (≈ 6.47 µM); in assay [14], below 0.25 µg/mL; in [15], above 25 µg/mL; in assay [16] it was above 25 µg/mL. In assay [26], this molecule returned an MIC above 25 µg/mL. Also, the “Delta MST” value is 4.7 days in assay [6], 14.5 days in assay [7] and 1.7 days in [8]. The survivors at day 60 in assay [25] came to 10; in assay [11], 10; in assay [17] it was 5.
Consider `CCN(CC)S(=O)(=O)c1ccc2nc(N)nc(N)c2c1`, for which the “Delta MST” value in assay [27] turned out to be 5 days; in [28] it was 3.3 days; in assay [7], 4.3 days; in assay [19], 5 days; in assay [8], 0.7 days; in [9], 9.4 days.
